Test results taken from ChEMBL document CHEMBL1681759, “Synthesis and biological evaluation of benzimidazole-5-carbohydrazide derivatives as antimalarial, cytotoxic and antitubercular agents” (Bioorg Med Chem, 2011).
≈ marks a conversion by molar mass, not a printed value.

Assays:
Plasmodium berghei [1] = assay: Antimalarial activity against chloroquine-susceptible Plasmodium berghei ANKA infected in Balb-C mouse assessed as inhibition parasitemia at 20 mg/kg, ip qd for 4 days […]; assay type: functional; settings: 96 h, route intraperitoneal
Summary of the method: (§1)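 Balb-C mice (18–23 g, n = 6) were infected iv in the caudal vein with 10⁶ P. berghei ANKA-infected RBCs. Dosing started 2 h post-infection: 20 mg/kg ip once daily for 4 days, DMSO stock diluted in Saline-Tween 20 (2%). Chloroquine 25 mg/kg served as positive control; untreated mice were controls. Parasitemia was read on day 4 from Giemsa smears, and survival days were recorded.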

Plasmodium berghei [2] = assay: Antimalarial activity against chloroquine-susceptible Plasmodium berghei ANKA infected in Balb-C mouse assessed as mouse survival days at 20 mg/kg, ip qd for 4 days […] relative to untreated control; assay type: functional; settings: route intraperitoneal
[3] = Inhibition of beta-hematin formation assessed as inhibition of […] polymerization at […] after 48 hrs; assay type: functional
Summary of the method: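 Hemin chloride (50 µL, 4 mM in DMSO) was mixed in triplicate with compound in DMSO; water or DMSO served as controls. Reaction was started with acetate buffer (0.2 M, pH 4.4) and run 37 °C for 48 h. The pellet was DMSO-washed twice, dissolved in 0.2 N NaOH, diluted 1:2 in 0.1 N NaOH, and read at 405 nm as % inhibition of FP polymerization.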

Plasmodium berghei [4] = assay: Antimalarial activity against chloroquine-susceptible Plasmodium berghei ANKA infected in Balb-C mouse; assay type: functional, organism-based; summary of the method: as §1
Plasmodium berghei [5] = assay: Antimalarial activity against chloroquine-susceptible Plasmodium berghei ANKA assessed as inhibition of trophozoite extract-mediated mouse hemoglobin hydrolysis at 10 mM after 18 hrs by SDS-PAGE; assay type: functional
Summary of the method: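 Trophozoite extract came from P. berghei-infected mouse blood at 30–50% parasitemia: RBCs percoll-purified (80–70%), saponin-lysed, then freeze–thawed three times. Substrate was native haemoglobin from uninfected mouse erythrocytes lysed in water. The mix held GSH and acetate buffer (0.2 M, pH 5.4). Compound was added in DMSO and incubated 37 °C, 18 h. Reactions were stopped with reduced sample buffer.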

M14 = assay: Cytotoxicity against human M14 cells assessed as growth inhibition after 48 hrs by sulforhodamine B assay; assay type: functional; settings: M14, 48 h
Summary of the method: (§2)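 Cells were exposed to serial compound dilutions in 96-well plates for 48 h at 37 °C alongside solvent controls. Growth was read colorimetrically by sulforhodamine B. GI50 is the concentration giving a 50% reduction in absorbance versus solvent-treated controls, derived by linear regression.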

[6] = tested on: Mycobacterium tuberculosis; assay: Antimycobacterial activity against Mycobacterium tuberculosis H37Rv after 5 days by tetrazolium microplate assay; assay type: functional; settings: 120 h
Summary of the method: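 Tetrazolium microplate assay run in 7H9GC broth. DMSO stocks (4 mg/mL) were diluted to final 0.4–25 µg/mL. Isoniazid (0.125–32 µg/mL) and rifampin (0.063–16 µg/mL) were positive controls; inoculum-only and DMSO controls were included. Plates were incubated 5 days at 37 °C, then an MTT-Tween 80 mix was added and incubation continued 24 h at 37 °C. Run in triplicate. MIC = lowest concentration preventing the yellow-to-purple colour change.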

NCI-H460 = assay: Cytotoxicity against human H460 cells assessed as growth inhibition after 48 hrs by sulforhodamine B assay; assay type: functional; settings: NCI-H460, 48 h; summary of the method: as §2
[7] = Cytotoxicity against african green monkey Vero cells assessed as growth inhibition after 48 hrs by sulforhodamine B assay; assay type: cell-based; settings: chlorocebus sabaeus; summary of the method: as §2
K562 = assay: Cytotoxicity against human K562 cells assessed as growth inhibition after 48 hrs by sulforhodamine B assay; assay type: functional; settings: K562, 48 h; summary of the method: as §2
MCF7 = assay: Cytotoxicity against human MCF7 cells assessed as growth inhibition after 48 hrs by sulforhodamine B assay; assay type: functional; settings: MCF7, 48 h; summary of the method: as §2
[8] = Cytotoxicity against mouse 3T3 cells assessed as growth inhibition after 48 hrs by sulforhodamine B assay; assay type: cell-based; settings: NIH3T3 cells; summary of the method: as §2
DU-145 = assay: Cytotoxicity against human DU145 cells assessed as growth inhibition after 48 hrs by sulforhodamine B assay; assay type: functional; settings: DU-145, 48 h; summary of the method: as §2
HT-29 = assay: Cytotoxicity against human HT-29 cells assessed as growth inhibition after 48 hrs by sulforhodamine B assay; assay type: functional; settings: HT-29, 48 h; summary of the method: as §2

Structure (SMILES)	inhibition in vivo at 20 mg/kg (Plasmodium berghei [1])	Survival (Plasmodium berghei [2])	inhibition [3]	IC50 (Plasmodium berghei [4])	inhibition at 10000 µM (Plasmodium berghei [5])	GI50 (M14)	MIC [6]	GI50 (NCI-H460)	GI50 at 48 h [7]	GI50 (K562)	GI50 (MCF7)	GI50 at 48 h [8]	GI50 (DU-145)	GI50 (HT-29)
O=C(O)c1ccc2[nH]c(-c3ccc([N+](=O)[O-])s3)nc2c1	11.5%	12.2 days	57.6%	21.1 µM	0%									
O=C(NNC(=O)c1cc2ccccc2cc1O)c1ccc2[nH]c(-c3ccc([N+](=O)[O-])s3)nc2c1	1.8%	18.8 days	75.8%	11.1 µM	14.1%	62.5 µg/mL (≈ 132 µM)	> 25 µg/mL	62.5 µg/mL (≈ 132 µM)	31.2 µg/mL (≈ 66 µM)	31.2 µg/mL (≈ 66 µM)	62.5 µg/mL (≈ 132 µM)	31.2 µg/mL (≈ 66 µM)	62.5 µg/mL (≈ 132 µM)	62.5 µg/mL (≈ 132 µM)
CO[C@H]1/C=C/O[C@@]2(C)Oc3c(C)c(O)c4c(O)c(c(/C=N/N5CCN(C)CC5)c(O)c4c3C2=O)NC(=O)/C(C)=C\C=C\[C@H](C)[C@H](O)[C@@H](C)[C@@H](O)[C@@H](C)[C@H](OC(C)=O)[C@@H]1C [RIFAMPIN]							0.063 µg/mL (≈ 0.0766 µM)							
NNC(=O)c1ccncc1 [ISONIAZID]							0.125 µg/mL (≈ 0.911 µM)							
O=C(NNC(=O)c1ccc2[nH]c(-c3ccc([N+](=O)[O-])s3)nc2c1)c1cccc(Cl)c1	27.2%	7.4 days	78.6%	16 µM	44.9%									
O=C(NNC(=O)c1ccc2[nH]c(-c3ccc([N+](=O)[O-])o3)nc2c1)c1cccc(Oc2ccccc2)c1	12.9%	10.6 days	84.6%	14.1 µM		> 7.8 µg/mL	> 25 µg/mL	> 7.8 µg/mL	> 7.8 µg/mL	> 7.8 µg/mL	> 7.8 µg/mL	> 7.8 µg/mL	> 7.8 µg/mL	> 7.8 µg/mL
COc1ccc(C(=O)NNC(=O)c2ccc3[nH]c(-c4ccc([N+](=O)[O-])o4)nc3c2)cc1OC	4.8%	12.2 days	94.8%	8.71 µM	34.5%	15.6 µg/mL (≈ 34.6 µM)	> 25 µg/mL	15.6 µg/mL (≈ 34.6 µM)	62.5 µg/mL (≈ 138 µM)	15.6 µg/mL (≈ 34.6 µM)	31.2 µg/mL (≈ 69.2 µM)	31.2 µg/mL (≈ 69.2 µM)	15.6 µg/mL (≈ 34.6 µM)	15.6 µg/mL (≈ 34.6 µM)
O=C(NNC(=O)c1ccc2[nH]c(-c3ccc([N+](=O)[O-])o3)nc2c1)c1ccc(Cl)cc1	27.4%	9.8 days	59.6%	23.4 µM	33.8%									
CCN(CC)CCCC(C)Nc1ccnc2cc(Cl)ccc12 (stereo unspecified) [CHLOROQUINE]	1.3%	>30 days	94.2%		24.1%									
O=CNNC(=O)c1ccc2[nH]c(-c3ccc([N+](=O)[O-])s3)nc2c1	18.7%	10.04 days	87.4%	9.88 µM	36.2%									
CC(=O)N[C@@H](CC(C)C)C(=O)N[C@@H](CC(C)C)C(=O)N[C@H](C=O)CCCNC(=N)N [LEUPEPTIN]					91.6%									
COc1cc(C(=O)NNC(=O)c2ccc3[nH]c(-c4ccc([N+](=O)[O-])o4)nc3c2)cc(OC)c1OC	9.4%	12.2 days	69.4%	14.4 µM	0%	15.6 µg/mL (≈ 32.5 µM)	> 25 µg/mL	31.2 µg/mL (≈ 64.9 µM)	31.2 µg/mL (≈ 64.9 µM)	31.2 µg/mL (≈ 64.9 µM)	31.2 µg/mL (≈ 64.9 µM)	31.2 µg/mL (≈ 64.9 µM)	15.6 µg/mL (≈ 32.5 µM)	31.2 µg/mL (≈ 64.9 µM)
O=C(NNC(=O)c1ccc2[nH]c(-c3ccc([N+](=O)[O-])o3)nc2c1)c1ccccc1	10.1%	13.6 days	79.2%	10.9 µM	0%	15.6 µg/mL (≈ 39.9 µM)	12.5 µg/mL (≈ 31.9 µM)	62.5 µg/mL (≈ 160 µM)	31.2 µg/mL (≈ 79.9 µM)	15.6 µg/mL (≈ 39.9 µM)	62.5 µg/mL (≈ 160 µM)	31.2 µg/mL (≈ 79.9 µM)	15.6 µg/mL (≈ 39.9 µM)	31.2 µg/mL (≈ 79.9 µM)
COc1cc(C(=O)NNC(=O)c2ccc3[nH]c(-c4ccc([N+](=O)[O-])s4)nc3c2)cc(OC)c1OC	9.36%	10 days	92.4%	9.56 µM		62.5 µg/mL (≈ 126 µM)	> 25 µg/mL	62.5 µg/mL (≈ 126 µM)	31.2 µg/mL (≈ 62.8 µM)	31.2 µg/mL (≈ 62.8 µM)	31.2 µg/mL (≈ 62.8 µM)	31.2 µg/mL (≈ 62.8 µM)	62.5 µg/mL (≈ 126 µM)	62.5 µg/mL (≈ 126 µM)
CC(C)CC(=O)N[C@H](C(=O)N[C@H](C(=O)N[C@@H](CC(C)C)[C@@H](O)CC(=O)N[C@@H](C)C(=O)N[C@@H](CC(C)C)[C@@H](O)CC(=O)O)C(C)C)C(C)C [PEPSTATIN]					95.5%									
COc1ccc(C(=O)NNC(=O)c2ccc3[nH]c(-c4ccc([N+](=O)[O-])s4)nc3c2)cc1OC	16.1%	13.8 days	70.8%	21.4 µM	38.2%									
O=C(NNC(=O)c1ccc2[nH]c(-c3ccc([N+](=O)[O-])s3)nc2c1)c1ccccc1	10.1%	12 days	86.2%	10.8 µM	39.2%									
O=C(NNC(=O)c1ccc2[nH]c(-c3ccc([N+](=O)[O-])o3)nc2c1)c1cccc(Cl)c1	3.38%	12.4 days	73.4%	10.3 µM	39%									
O=C(NNC(=O)c1ccc2[nH]c(-c3ccc([N+](=O)[O-])s3)nc2c1)c1ccc(Cl)cc1	13.5%	10.8 days	25.5%		12.7%									
O=C(NNC(=O)c1ccc2[nH]c(-c3ccc([N+](=O)[O-])s3)nc2c1)c1cccc(Oc2ccccc2)c1	7.28%	11 days	76.5%	19.1 µM	0%									
O=C(NNC(=O)c1cc2ccccc2cc1O)c1ccc2[nH]c(-c3ccc([N+](=O)[O-])o3)nc2c1			31.7%		12.9%									
